In ChEMBL document CHEMBL1157506, “Synthesis and pharmacological characterization of chiral pyrrolidinylfuran derivatives: the discovery of new functionally selective muscarinic agonists” (J Med Chem, 2008):

Key:
[1] = target: T1, Muscarinic acetylcholine receptor M5 (Homo sapiens, UniProt P08912); assay: Displacement of [3H]NMS from human muscarinic M5 receptor expressed in CHO cells by liquid scintillation counter; format: cell-based
T1 sequence (P08912 whole entry): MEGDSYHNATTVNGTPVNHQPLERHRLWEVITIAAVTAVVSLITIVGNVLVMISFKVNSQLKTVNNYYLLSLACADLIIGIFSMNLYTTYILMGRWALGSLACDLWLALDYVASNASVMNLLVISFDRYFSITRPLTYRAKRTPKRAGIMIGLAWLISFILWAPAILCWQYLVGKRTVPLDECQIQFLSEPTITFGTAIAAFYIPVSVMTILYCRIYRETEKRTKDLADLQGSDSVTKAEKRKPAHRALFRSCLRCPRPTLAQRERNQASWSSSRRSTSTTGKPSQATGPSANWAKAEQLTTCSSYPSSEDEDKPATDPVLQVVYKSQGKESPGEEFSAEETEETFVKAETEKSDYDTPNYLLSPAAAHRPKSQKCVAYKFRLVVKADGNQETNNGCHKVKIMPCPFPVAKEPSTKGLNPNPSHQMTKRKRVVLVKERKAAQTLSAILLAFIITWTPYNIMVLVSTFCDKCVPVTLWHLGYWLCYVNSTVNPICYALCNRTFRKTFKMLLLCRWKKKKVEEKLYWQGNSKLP
In short: (§1)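 Membrane protein was 70 µg/mL for hm2, 50 µg/mL for hm4 and 25 µg/mL for hm5. Incubation was 120 min at room temperature in 25 mM sodium phosphate with 5 mM MgCl2, pH 7.4. GF/C filtration and scintillation counting followed; duplicates.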

[2] = target: Muscarinic acetylcholine receptor M3 (Homo sapiens, UniProt P20309); assay: Displacement of [3H]NMS from human muscarinic M3 receptor expressed in CHO cells by liquid scintillation counter; format: cell-based
Muscarinic acetylcholine receptor M3, sequence (P20309 whole entry): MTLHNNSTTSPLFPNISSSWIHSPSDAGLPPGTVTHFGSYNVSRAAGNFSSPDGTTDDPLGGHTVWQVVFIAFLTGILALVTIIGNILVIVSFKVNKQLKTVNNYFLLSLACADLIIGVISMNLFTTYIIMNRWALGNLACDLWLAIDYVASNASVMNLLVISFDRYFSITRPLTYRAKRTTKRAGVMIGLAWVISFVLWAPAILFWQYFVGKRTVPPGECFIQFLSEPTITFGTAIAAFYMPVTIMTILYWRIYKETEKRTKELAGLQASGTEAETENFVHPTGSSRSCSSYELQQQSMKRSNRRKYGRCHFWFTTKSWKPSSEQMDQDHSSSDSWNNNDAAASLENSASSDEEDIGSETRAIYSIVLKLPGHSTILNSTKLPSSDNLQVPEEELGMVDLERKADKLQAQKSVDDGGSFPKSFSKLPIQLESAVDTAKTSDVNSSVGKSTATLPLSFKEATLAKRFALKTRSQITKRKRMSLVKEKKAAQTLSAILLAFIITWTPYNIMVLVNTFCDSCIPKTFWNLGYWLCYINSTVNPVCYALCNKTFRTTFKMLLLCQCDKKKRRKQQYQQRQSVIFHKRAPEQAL

[3] = organism: Cavia porcellus; assay: Intrinsic activity at muscarinic M2 receptor in guinea pig atrium assessed as effect on inotropic activity relative to control; format: tissue-based; settings: Cardiac atrium
In short: (§2)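 Left atria in PSS at 30 °C, paced via platinum electrodes (1 ms, 1 Hz, 5-10 V). Inotropic force recorded isometrically after 2 h equilibration. A cumulative APE reference curve was obtained, then cumulative agonist curves. Responses are expressed as % of the control maximal response.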

[4] = target: T2, Muscarinic acetylcholine receptor M4 (Homo sapiens, UniProt P08173); assay: Displacement of [3H]NMS from human muscarinic M4 receptor expressed in CHO cells by liquid scintillation counter; format: cell-based; in short: as §1
T2 sequence (P08173 whole entry): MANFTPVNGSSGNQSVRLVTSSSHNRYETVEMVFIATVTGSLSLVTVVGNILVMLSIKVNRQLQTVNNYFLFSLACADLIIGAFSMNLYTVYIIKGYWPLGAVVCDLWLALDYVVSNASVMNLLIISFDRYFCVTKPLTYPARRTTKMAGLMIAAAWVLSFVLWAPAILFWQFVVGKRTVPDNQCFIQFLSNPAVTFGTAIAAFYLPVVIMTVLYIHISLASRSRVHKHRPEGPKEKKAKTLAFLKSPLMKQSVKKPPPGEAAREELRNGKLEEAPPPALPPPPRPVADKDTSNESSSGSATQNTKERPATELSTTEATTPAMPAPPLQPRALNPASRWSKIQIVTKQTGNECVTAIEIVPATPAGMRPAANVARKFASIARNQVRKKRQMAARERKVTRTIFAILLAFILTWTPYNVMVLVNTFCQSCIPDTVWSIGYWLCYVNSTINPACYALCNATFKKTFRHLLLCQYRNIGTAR

[5] = Antagonist activity at muscarinic M1/M4 receptor in New Zealanda white rabbit vas deferens assessed as effect on isometric tissue contraction; format: functional, Oryctolagus cuniculus
In short: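 Rabbit vas deferens bathed at 30 °C with 10^-6 M yohimbine and 10^-8 M tripitramine to block α2-adrenoceptors and M2 receptors. Electrically stimulated with square-wave pulses (0.1 ms, 2 Hz, 10-15 V) and equilibrated 1 h. Isometric contractions recorded during a cumulative dose-response curve to McN-A-343. Responses are expressed as % of maximal control-curve response, with parallel reference-agonist-only tissues run.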

[6] = Antagonist activity at muscarinic M1/M4 receptor in guinea pig lung assessed as effect on tissue contraction; format: functional, Cavia porcellus
[7] = Antagonist activity at muscarinic M3 receptor in guinea pig ileum assessed as effect on tissue tension changes; format: functional, Cavia porcellus
In short: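 Guinea pig ileum with isotonic recording of tension changes and 30 min equilibration. Dose-response curves to arecaidine propargyl ester taken at 30 min intervals; the first is discarded and the second serves as control. Responses are expressed as % of the maximal control-curve response, with parallel tissues given only the reference agonist to check sensitivity.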

[8] = target: T3, Muscarinic acetylcholine receptor M1 (Homo sapiens, UniProt P11229); assay: Displacement of [3H]NMS from human muscarinic M1 receptor expressed in CHO cells by liquid scintillation counter; format: cell-based
T3 sequence (P11229 whole entry): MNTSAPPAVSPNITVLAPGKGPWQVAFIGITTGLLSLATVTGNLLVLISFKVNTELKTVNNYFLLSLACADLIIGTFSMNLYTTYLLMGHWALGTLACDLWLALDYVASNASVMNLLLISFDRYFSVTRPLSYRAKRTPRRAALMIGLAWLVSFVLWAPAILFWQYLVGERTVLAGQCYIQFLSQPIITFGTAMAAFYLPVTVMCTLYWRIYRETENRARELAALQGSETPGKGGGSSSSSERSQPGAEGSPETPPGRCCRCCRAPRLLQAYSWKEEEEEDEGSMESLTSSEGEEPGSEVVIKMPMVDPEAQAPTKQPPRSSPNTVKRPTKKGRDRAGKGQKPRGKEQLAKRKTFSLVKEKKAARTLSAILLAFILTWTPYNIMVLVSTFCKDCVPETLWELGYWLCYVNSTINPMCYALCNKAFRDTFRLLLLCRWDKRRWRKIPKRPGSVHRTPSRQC

[9] = target: T4, Muscarinic acetylcholine receptor M2 (Homo sapiens, UniProt P08172); assay: Displacement of [3H]NMS from human muscarinic M2 receptor expressed in CHO cells by liquid scintillation counter; format: cell-based; in short: as §1
T4 sequence (P08172 whole entry): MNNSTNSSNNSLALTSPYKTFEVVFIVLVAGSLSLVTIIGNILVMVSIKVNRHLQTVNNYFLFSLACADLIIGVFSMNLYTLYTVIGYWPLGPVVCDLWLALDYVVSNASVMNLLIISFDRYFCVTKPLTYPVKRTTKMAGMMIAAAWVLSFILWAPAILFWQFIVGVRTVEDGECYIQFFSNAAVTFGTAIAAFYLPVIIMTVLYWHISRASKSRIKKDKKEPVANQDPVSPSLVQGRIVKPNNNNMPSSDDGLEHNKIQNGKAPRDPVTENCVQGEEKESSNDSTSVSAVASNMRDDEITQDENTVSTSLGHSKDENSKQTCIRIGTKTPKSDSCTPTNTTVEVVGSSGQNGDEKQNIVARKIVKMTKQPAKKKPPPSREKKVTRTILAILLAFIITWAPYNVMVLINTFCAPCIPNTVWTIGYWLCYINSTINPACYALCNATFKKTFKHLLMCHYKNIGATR

[10] = Agonist activity at muscarinic M2 receptor in guinea pig atrium assessed as effect on inotropic activity; format: functional, Cavia porcellus, Cardiac atrium; in short: as §2
[11] = organism: Cavia porcellus; assay: Intrinsic activity at muscarinic M1/M4 receptor in guinea pig lung assessed as effect on tissue contraction relative to control
[12] = organism: Oryctolagus cuniculus; assay: Intrinsic activity at muscarinic M1/M4 receptor in New Zealanda white rabbit vas deferens assessed as effect on isometric tissue contraction relative to control; format: tissue-based
In short: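 Vas deferens in solution with 10^-6 M yohimbine and 10^-8 M tripitramine at 30 °C, field-stimulated (0.1 ms, 2 Hz, 10-15 V). Contractions recorded isometrically after 1 h equilibration. A cumulative McN-A-343 reference curve was built, then cumulative curves to the test agonist. Responses are expressed as % of the control curve's maximum. Parallel reference-only tissues served as sensitivity checks.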

[13] = organism: Cavia porcellus; assay: Intrinsic activity at muscarinic M3 receptor in guinea pig ileum assessed as effect on tissue tension changes relative to control; format: tissue-based
In short: (§3)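 Ileum tension changes recorded isotonically after 30 min equilibration. APE curves were run at 30 min intervals; the first was discarded and the second was taken as control. Cumulative agonist curves followed, with responses expressed as % of the control maximum. Parallel reference-only tissues served as sensitivity checks.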

[14] = Agonist activity at muscarinic M3 receptor in guinea pig ileum assessed as effect on tissue tension changes; format: functional, Cavia porcellus; in short: as §3
[15] = Agonist activity at muscarinic M1/M4 receptor in guinea pig lung assessed as effect on tissue contraction; format: functional, Cavia porcellus

SMILES | Ki [1] [µM] | Ki [2] [µM] | Intrinsic activity [3] | Ki [4] [µM] | pKb [5] | pKb [6] | pKb [7] | Ki [8] [µM] | Ki [9] [µM] | pD2 [10] | Intrinsic activity [11] | A50 [3] | Intrinsic activity [12] | Intrinsic activity [13] | pD2 [14] | pD2 [15]
Cc1ccc([C@@H]2CCC[N+]2(C)C)o1.[I-] | 3.63 | 2.69 | 0.42 | 5.13 | 5.9 | 5.96 | 7.82 | 5.62 | 1.66 | 7.49 | – | – | – | – | – | –
Cc1ccc([C@H]2CCCN2)o1 | 15.8 | 12 | – | 29.5 | – | – | – | 14.5 | 3.24 | 6.71 | 0.32 | 1 | 1 | 1 | 6.16 | 5.45
C[N+](C)(C)CCOC(N)=O.[Cl-] [CARBACHOL] | – | – | 1 | – | – | – | – | – | – | – | 1 | – | – | 1 | – | –
Cc1ccc([C@H]2CCC[N+]2(C)C)o1.[I-] | 9.55 | 7.76 | 0.44 | 13.8 | 5.67 | <5 | – | 13.8 | 2.69 | 7.66 | – | – | – | 0.26 | 7.1 | –
Cc1ccc([C@H]2CCCN2C)o1 | 31.6 | 28.8 | 0.32 | 58.9 | <5 | <5 | – | 44.7 | 19.5 | 6.4 | – | – | – | 0.22 | 4.93 | –
CN1CCCC1c1ccco1 (racemic) | 44.7 | 44.7 | 0.4 | 69.2 | – | – | – | 33.1 | 41.7 | 7.25 | 0.25 | – | 0.22 | 0.35 | 5.7 | 6.87
Cc1ccc(C2CCCN2C)o1 (racemic) | 21.9 | 22.9 | 0.37 | 24.5 | – | <5 | <5 | 26.9 | 14.5 | 6.31 | – | – | – | – | – | –
CN1CCC[C@H]1c1ccco1 | 63.1 | 52.5 | 0.65 | 56.2 | – | – | – | 43.7 | 30.9 | 6.82 | 0.33 | – | 0.3 | 0.37 | 5.83 | 6.72
Cc1ccc([C@@H]2CCCN2C)o1 | 39.8 | 33.1 | 0.47 | 47.9 | <5 | <5 | <5 | 36.3 | 15.8 | 6.6 | – | – | – | – | – | –
C#CCOC(=O)C1=CCCN(C)C1 [ARECAIDINE PROPARGYL ESTER] | – | – | 1 | – | – | – | – | – | – | 8.67 | 1 | – | 1 | 1 | 7.64 | 5.56
Cc1ccc([C@@H]2CCCN2)o1 | 138 | 148 | 0.6 | 209 | <5 | 5 | – | 155 | 28.8 | 6.1 | – | – | – | 1 | 5 | –
